Measurements published in ChEMBL document CHEMBL3124924, “Bifunctional ethyl 2-amino-4-methylthiazole-5-carboxylate derivatives: synthesis and in vitro biological evaluation as antimicrobial and anticancer agents” (2014).
In brackets after ≈: the same amount, converted by molar mass.

Test system: NCI-H522
Test: Cytotoxicity against human NCI-H522 cells assessed as growth inhibition at 10 uM after 48 hrs by SRB assay
Assay type: functional
Details: NCI-H522, 48 h, read-out: GI
In short: (§1)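 NCI-60 one-dose primary screen run by the NCI Drug Evaluation Branch across the full 60-line panel. Single high-dose treatment with 48 h continuous drug exposure. Cell growth estimated by sulforhodamine B protein staining. Results given as percent growth of treated cells and expressed as percentage growth inhibition.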

Compound	inhibition of growth at 10 µM [%]
Cc1nc(NC(=O)NC2CCCCC2)sc1C(=O)NN	99.5

Test system: Pseudomonas aeruginosa
Test: Bactericidal activity against Pseudomonas aeruginosa ATCC 27853 after 18 hrs
Assay type: functional
Details: ATCC 27853, 18 h
In short: (§2)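 Continuation of the broth-dilution MIC test. A loopful from each tube without visible growth spread on a quarter of a Mueller-Hinton agar plate and incubated 18 h. Lowest concentration giving no growth on subculture taken as the MBC.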

Compound	MBC [µg/mL]
Cc1nc(NC(=O)NC2CCCCC2)sc1C(=O)NN	200 (≈ 673 µM)

Test system: Escherichia coli
Test: Antibacterial activity against Escherichia coli ATCC 25922 assessed as growth inhibition at 1 mg/mL after 24 hrs by agar-cup diffusion method
Assay type: functional
Details: ATCC 25922, 24 h, read-out: DIZ
In short: (§3)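 Agar-cup diffusion: 1 mL of 6 h broth culture seeded per 100 mL molten sterile agar at 45 °C and poured into plates. 8 mm cups cut, each filled with 0.1 mL of 1 mg/mL test solution. Incubated 37 °C for 24 h, 48 h for C. albicans. DMSO control per organism. Inhibition zone diameter in mm, mean of three measurements.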

Compound	zone of inhibition at 1000 µg/mL [mm]
Cc1nc(NC(=O)NC2CCCCC2)sc1C(=O)NN	> 13

Test system: HT-29
Test: Cytotoxicity against human HT-29 cells assessed as growth inhibition at 10 uM after 48 hrs by SRB assay
Assay type: functional
Details: HT-29, 48 h, read-out: GI
In short: as §1

Compound	inhibition of growth at 10 µM [%]
Cc1nc(NC(=O)NC2CCCCC2)sc1C(=O)NN	5.51

Test system: Escherichia coli
Test: Antibacterial activity against Escherichia coli ATCC 25922 assessed as growth inhibition after 48 hrs by two-fold serial dilution assay
Assay type: functional
Details: ATCC 25922, 48 h
In short: (§4)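 Twofold serial broth dilution run on compounds giving inhibition zones of 13 mm or more. Organisms pre-grown in suitable broth at 37 °C, 24 h for bacteria and 48 h for fungi. Dilution series 200, 100, 50, 25, 12.5, 6.25. Each 5 mL tube inoculated with 0.1 mL and incubated 37 °C for 48 h. Tubes scored for presence or absence of growth.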

MIC [µg/mL]	Compound
50 (≈ 168 µM)	Cc1nc(NC(=O)NC2CCCCC2)sc1C(=O)NN

Test system: SK-MEL-2
Test: Cytotoxicity against human SK-MEL-2 cells assessed as growth inhibition at 10 uM after 48 hrs by SRB assay
Assay type: functional
Details: SK-MEL-2, 48 h, read-out: GI
In short: as §1

Compound	inhibition of growth at 10 µM [%]
Cc1nc(NC(=O)NC2CCCCC2)sc1C(=O)NN	29.3

Test system: not listed separately
Test: Cytotoxicity against human UO31 cells assessed as growth inhibition at 10 uM after 48 hrs by SRB assay
Assay type: functional
Details: UO-31, 48 h, read-out: GI
In short: as §1

Compound	inhibition of growth at 10 µM [%]
Cc1nc(NC(=O)NC2CCCCC2)sc1C(=O)NN	16

Test system: Bacillus spizizenii
Test: Antibacterial activity against Bacillus subtilis ATCC 6633 assessed as growth inhibition after 48 hrs by two-fold serial dilution assay
Assay type: functional
Details: ATCC 6633, 48 h
In short: as §4

MIC [µg/mL]	Compound
100 (≈ 336 µM)	Cc1nc(NC(=O)NC2CCCCC2)sc1C(=O)NN

Test system: RPMI-8226
Test: Cytotoxicity against human RPMI8226 cells assessed as growth inhibition at 10 uM after 48 hrs by SRB assay
Assay type: functional
Details: RPMI-8226, 48 h, read-out: GI
In short: as §1

Compound	inhibition of growth at 10 µM [%]
Cc1nc(NC(=O)NC2CCCCC2)sc1C(=O)NN	< 10

Test system: Bacillus spizizenii
Test: Antibacterial activity against Bacillus subtilis ATCC 6633 assessed as growth inhibition at 1 mg/mL after 24 hrs by agar-cup diffusion method
Assay type: functional
Details: ATCC 6633, 24 h, read-out: DIZ
In short: as §3

Compound	zone of inhibition at 1000 µg/mL [mm]
Cc1nc(NC(=O)NC2CCCCC2)sc1C(=O)NN	> 13

Test system: T47D
Test: Cytotoxicity against human T47D cells assessed as growth inhibition at 10 uM after 48 hrs by SRB assay
Assay type: functional
Details: read-out: GI
In short: as §1

Compound	inhibition of growth at 10 µM [%]
Cc1nc(NC(=O)NC2CCCCC2)sc1C(=O)NN	< 10

Test system: HOP-92
Test: Cytotoxicity against human HOP92 cells assessed as growth inhibition at 10 uM after 48 hrs by SRB assay
Assay type: functional
Details: HOP-92, 48 h, read-out: GI
In short: as §1

Compound	inhibition of growth at 10 µM [%]
Cc1nc(NC(=O)NC2CCCCC2)sc1C(=O)NN	82.8

Test system: Staphylococcus aureus
Test: Antibacterial activity against Staphylococcus aureus ATCC 6538 assessed as growth inhibition after 48 hrs by two-fold serial dilution assay
Assay type: functional
Details: ATCC 6538, 48 h
In short: as §4

MIC [µg/mL]	Compound
25 (≈ 84.1 µM)	Cc1nc(NC(=O)NC2CCCCC2)sc1C(=O)NN

Test system: MOLT-4
Test: Cytotoxicity against human MOLT4 cells assessed as growth inhibition at 10 uM after 48 hrs by SRB assay
Assay type: functional
Details: MOLT-4, 48 h, read-out: GI
In short: as §1

Compound	inhibition of growth at 10 µM [%]
Cc1nc(NC(=O)NC2CCCCC2)sc1C(=O)NN	< 10

Test system: Escherichia coli
Test: Bactericidal activity against Escherichia coli ATCC 25922 after 18 hrs
Assay type: functional
Details: ATCC 25922, 18 h
In short: as §2

Compound	MBC [µg/mL]
Cc1nc(NC(=O)NC2CCCCC2)sc1C(=O)NN	100 (≈ 336 µM)

Test system: Staphylococcus aureus
Test: Bactericidal activity against Staphylococcus aureus ATCC 6538 after 18 hrs
Assay type: functional
Details: ATCC 6538, 18 h
In short: as §2

Compound	MBC [µg/mL]
Cc1nc(NC(=O)NC2CCCCC2)sc1C(=O)NN	50 (≈ 168 µM)

Test system: MDA-MB-468
Test: Cytotoxicity against human MDA-MB-468 cells assessed as growth inhibition at 10 uM after 48 hrs by SRB assay
Assay type: functional
Details: MDA-MB-468, 48 h, read-out: GI
In short: as §1

Compound	inhibition of growth at 10 µM [%]
Cc1nc(NC(=O)NC2CCCCC2)sc1C(=O)NN	3.73

Test system: not listed separately
Test: Cytotoxicity against human NCI-ADR-RES cells assessed as growth inhibition at 10 uM after 48 hrs by SRB assay
Assay type: functional
Details: read-out: GI
In short: as §1

Compound	inhibition of growth at 10 µM [%]
Cc1nc(NC(=O)NC2CCCCC2)sc1C(=O)NN	3.01

Test system: SF-268
Test: Cytotoxicity against human SF268 cells assessed as growth inhibition at 10 uM after 48 hrs by SRB assay
Assay type: functional
Details: SF-268, 48 h, read-out: GI
In short: as §1

Compound	inhibition of growth at 10 µM [%]
Cc1nc(NC(=O)NC2CCCCC2)sc1C(=O)NN	< 10

Test system: PC-3
Test: Cytotoxicity against human PC3 cells assessed as growth inhibition at 10 uM after 48 hrs by SRB assay
Assay type: functional
Details: PC-3, 48 h, read-out: GI
In short: as §1

Compound	inhibition of growth at 10 µM [%]
Cc1nc(NC(=O)NC2CCCCC2)sc1C(=O)NN	< 10

Test system: Staphylococcus aureus
Test: Antibacterial activity against Staphylococcus aureus ATCC 6538 assessed as growth inhibition at 1 mg/mL after 24 hrs by agar-cup diffusion method
Assay type: functional
Details: ATCC 6538, 24 h, read-out: DIZ
In short: as §3

Compound	zone of inhibition at 1000 µg/mL [mm]
Cc1nc(NC(=O)NC2CCCCC2)sc1C(=O)NN	> 13

Test system: IGROV-1
Test: Cytotoxicity against human IGROV1 cells assessed as growth inhibition at 10 uM after 48 hrs by SRB assay
Assay type: functional
Details: IGROV-1, 48 h, read-out: GI
In short: as §1

Compound	inhibition of growth at 10 µM [%]
Cc1nc(NC(=O)NC2CCCCC2)sc1C(=O)NN	28

Test system: Pseudomonas aeruginosa
Test: Antibacterial activity against Pseudomonas aeruginosa ATCC 27853 assessed as growth inhibition after 48 hrs by two-fold serial dilution assay
Assay type: functional
Details: ATCC 27853, 48 h
In short: as §4

MIC [µg/mL]	Compound
100 (≈ 336 µM)	Cc1nc(NC(=O)NC2CCCCC2)sc1C(=O)NN

Test system: CCRF-CEM
Test: Cytotoxicity against human CCRF-CEM cells assessed as growth inhibition at 10 uM after 48 hrs by SRB assay
Assay type: functional
Details: read-out: GI
In short: as §1

Compound	inhibition of growth at 10 µM [%]
Cc1nc(NC(=O)NC2CCCCC2)sc1C(=O)NN	< 10

Test system: UACC-62
Test: Cytotoxicity against human UACC62 cells assessed as growth inhibition at 10 uM after 48 hrs by SRB assay
Assay type: functional
Details: UACC-62, 48 h, read-out: GI
In short: as §1

Compound	inhibition of growth at 10 µM [%]
Cc1nc(NC(=O)NC2CCCCC2)sc1C(=O)NN	10.2

Test system: SNB-75
Test: Cytotoxicity against human SNB75 cells assessed as growth inhibition at 10 uM after 48 hrs by SRB assay
Assay type: functional
Details: SNB-75, 48 h, read-out: GI
In short: as §1

Compound	inhibition of growth at 10 µM [%]
Cc1nc(NC(=O)NC2CCCCC2)sc1C(=O)NN	< 10

Test system: HCC 2998
Test: Cytotoxicity against human HCC2998 cells assessed as growth inhibition at 10 uM after 48 hrs by SRB assay
Assay type: functional
Details: HCC 2998, 48 h, read-out: GI
In short: as §1

Compound	inhibition of growth at 10 µM [%]
Cc1nc(NC(=O)NC2CCCCC2)sc1C(=O)NN	< 10

Test system: Bacillus spizizenii
Test: Bactericidal activity against Bacillus subtilis ATCC 6633 after 18 hrs
Assay type: functional
Details: ATCC 6633, 18 h
In short: as §2

Compound	MBC [µg/mL]
Cc1nc(NC(=O)NC2CCCCC2)sc1C(=O)NN	100 (≈ 336 µM)

Test system: NCI-H322M
Test: Cytotoxicity against human NCI-H322M cells assessed as growth inhibition at 10 uM after 48 hrs by SRB assay
Assay type: functional
Details: read-out: GI
In short: as §1

Compound	inhibition of growth at 10 µM [%]
Cc1nc(NC(=O)NC2CCCCC2)sc1C(=O)NN	< 10

Test system: Pseudomonas aeruginosa
Test: Antibacterial activity against Pseudomonas aeruginosa ATCC 27853 assessed as growth inhibition at 1 mg/mL after 24 hrs by agar-cup diffusion method
Assay type: functional
Details: ATCC 27853, 24 h, read-out: DIZ
In short: as §3

Compound	zone of inhibition at 1000 µg/mL [mm]
Cc1nc(NC(=O)NC2CCCCC2)sc1C(=O)NN	> 13

Test system: SW-620
Test: Cytotoxicity against human SW620 cells assessed as growth inhibition at 10 uM after 48 hrs by SRB assay
Assay type: functional
Details: SW-620, 48 h, read-out: GI
In short: as §1

Compound	inhibition of growth at 10 µM [%]
Cc1nc(NC(=O)NC2CCCCC2)sc1C(=O)NN	< 10

Test system: MCF7
Test: Cytotoxicity against human MCF7 cells assessed as growth inhibition at 10 uM after 48 hrs by SRB assay
Assay type: functional
Details: MCF7, 48 h, read-out: GI
In short: as §1

Compound	inhibition of growth at 10 µM [%]
Cc1nc(NC(=O)NC2CCCCC2)sc1C(=O)NN	< 10
